Experimental data published in the RNAGym collection of RNA variant scans (doi:10.1126/science.aae0568).
Fewer inactive variants are shown than the library holds.

B1: tRNA (parent)
chain: GUUCCGUUGGCGUAAUGGUAACGCGUCUCCCUCCUAAGGAGAAGACUGCGGGUUCGAGUCCCGUACGGAACG

Variants of: B1
Assay: yeast fitness relative to wild type (ratio to wild type); higher = fitter; tRNA-Arg(CCU), competitive growth, 37 C, YPD
Outline: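 Start and end populations of a pooled competition were compared by 100-nucleotide paired-end sequencing of gene amplicons. The Saccharomyces cerevisiae strains carried tRNA-Arg(CCU) gene variants at the native genomic locus, synthesised with a 3% per-site mutation rate at 69 sites, and competed in YPD at 37°C for 24 hours in six parallel replicates. Darwinian fitness relative to wild type was based on the change in genotype frequencies. Genotypes required ≥ 100 starting reads, and estimates < 0.5 were set to 0.5.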
For C22G A42C C60G, the yeast fitness was ≤ 0.5. With C22G A42C C62U the yeast fitness was 0.52. In the case of C22G A42G, the yeast fitness is reported as 0.716. For C22G A42G C49U, the yeast fitness was 0.712. For C22G A42G G48C A65U, the yeast fitness was ≤ 0.5. For C22G A42G U59A G68C, the yeast fitness was ≤ 0.5. For C22G A42U, the yeast fitness was 0.699. With C22G A42U C62A the yeast fitness was ≤ 0.5. Variant C22G A42U G50U has a yeast fitness of 0.523. For C22G A43C A45U G52A, the yeast fitness was ≤ 0.5. For C22G A43C A70U, the yeast fitness was 0.593. In the case of C22G A43C U53C C55G, the yeast fitness is reported as ≤ 0.5. C22G A43G A70U showed a yeast fitness of 0.683. C22G A43U gave a yeast fitness of 0.952. C22G A43U A69C gave a yeast fitness of 0.656. In the case of C22G A43U C46G, the yeast fitness is reported as ≤ 0.5. C22G A43U C62U showed a yeast fitness of 0.56. With C22G A43U U54C C62U the yeast fitness was ≤ 0.5. Variant C22G A43U U64C has a yeast fitness of 0.611. In the case of C22G A45C A65C, the yeast fitness is reported as ≤ 0.5. Variant C22G A45C C49U A57U C62A has a yeast fitness of 0.619. With C22G A45C G52C A57U A69C the yeast fitness was 0.619. In the case of C22G A45G, the yeast fitness is reported as 0.867. For C22G A45U C49G A65U, the yeast fitness was ≤ 0.5. For C22G A45U G48C A57C G67U, the yeast fitness was ≤ 0.5. In the case of C22G A45U U47A, the yeast fitness is reported as ≤ 0.5. Work on C22G A57C yielded a yeast fitness of 0.684. C22G A57G gave a yeast fitness of 0.676. With C22G A57G A65G the yeast fitness was 0.624. For C22G A57U A65C C66G, the yeast fitness was ≤ 0.5. In the case of C22G A57U C61U, the yeast fitness is reported as ≤ 0.5. C22G A57U C66U gave a yeast fitness of 0.524. With C22G A57U G63C the yeast fitness was ≤ 0.5. C22G A65G gave a yeast fitness of 0.932. In the case of C22G A65U, the yeast fitness is reported as 1.03. C22G A69C gave a yeast fitness of 0.82. With C22G A69C A70G the yeast fitness was 0.632. C22G A69U showed a yeast fitness of 0.903. With C22G A70C the yeast fitness was 0.963. With C22G A70U the yeast fitness was 1.01. With C22G C24A C55A the yeast fitness was ≤ 0.5. In the case of C22G C24A C61G C66A, the yeast fitness is reported as ≤ 0.5. For C22G C24A G38A A57G, the yeast fitness was ≤ 0.5. With C22G C24A G68C the yeast fitness was ≤ 0.5. Variant C22G C24G has a yeast fitness of 0.595. For C22G C24G A45C U47C G63C, the yeast fitness was ≤ 0.5. Work on C22G C24G C27G yielded a yeast fitness of 0.766. For C22G C24G C27G G58C, the yeast fitness was ≤ 0.5. In the case of C22G C24G C29U C33U A37C G52A C61U, the yeast fitness is reported as ≤ 0.5. C22G C24G G50A A69C gave a yeast fitness of 0.574. For C22G C24G G50A A70U, the yeast fitness was ≤ 0.5. For C22G C24U, the yeast fitness was 0.894. C22G C24U A37C G51C C55U A69C A70U showed a yeast fitness of 0.554. For C22G C24U A37C G51C C55U A70U, the yeast fitness was ≤ 0.5. In the case of C22G C24U C29U C30G, the yeast fitness is reported as 0.579. For C22G C24U C29U C30G G63C, the yeast fitness was ≤ 0.5. For C22G C24U C29U C30G U53A U54A, the yeast fitness was ≤ 0.5. In the case of C22G C24U C29U C33U A37C G52A C66U, the yeast fitness is reported as ≤ 0.5. For C22G C24U C31U A40U U59A C61A, the yeast fitness was ≤ 0.5. With C22G C24U G44A U53G the yeast fitness was 0.521. In the case of C22G C24U U28A C31G C55A G68C, the yeast fitness is reported as ≤ 0.5. C22G C24U U64C gave a yeast fitness of 0.538. For C22G C27A, the yeast fitness was 0.604. With C22G C27A A65G the yeast fitness was ≤ 0.5. For C22G C27A C46U, the yeast fitness was 0.539. For C22G C27A C49A G56C A65G, the yeast fitness was 0.746. With C22G C27A C49U C55U G58U the yeast fitness was ≤ 0.5. For C22G C27A G63A, the yeast fitness was ≤ 0.5. In the case of C22G C27G A43U A45C U54A, the yeast fitness is reported as ≤ 0.5. C22G C27G A45U A57G A70G showed a yeast fitness of 0.595. With C22G C27G A45U C49U A57G A70G the yeast fitness was ≤ 0.5. In the case of C22G C27G C29G C34A A43U A65U, the yeast fitness is reported as ≤ 0.5. In the case of C22G C27G C29G C34A A43U A69C, the yeast fitness is reported as ≤ 0.5. With C22G C27G C29G C34A A43U U54C A65U the yeast fitness was ≤ 0.5. For C22G C27G C31G A37G C61G A69U, the yeast fitness was 0.758. In the case of C22G C27G C31G A57U, the yeast fitness is reported as ≤ 0.5. For C22G C27G C31G C61G, the yeast fitness was 0.575. In the case of C22G C27G C31G C61G A69C, the yeast fitness is reported as ≤ 0.5. With C22G C27G C31G G41A C61G A69U the yeast fitness was ≤ 0.5. In the case of C22G C27G C33U G39A G41A, the yeast fitness is reported as ≤ 0.5. C22G C27G C33U G41A gave a yeast fitness of 0.631. In the case of C22G C27G G39A U64C, the yeast fitness is reported as 0.604. For C22G C27G U47C U59C C62U G68U, the yeast fitness was ≤ 0.5. For C22G C27G U59C C62U U64C G68U, the yeast fitness was ≤ 0.5. Variant C22G C27U has a yeast fitness of 0.884. Work on C22G C27U G68A yielded a yeast fitness of 0.623. C22G C29A A42C showed a yeast fitness of 0.542. For C22G C29A A43C C60G, the yeast fitness was ≤ 0.5. For C22G C29A G58A C61G A70U, the yeast fitness was ≤ 0.5. In the case of C22G C29A U53A, the yeast fitness is reported as ≤ 0.5. For C22G C29G A36C G39C C46G G52A, the yeast fitness was ≤ 0.5. In the case of C22G C29G A36C G39C C46G G52A G67C, the yeast fitness is reported as ≤ 0.5. With C22G C29G A42G C46U A70U the yeast fitness was ≤ 0.5. For C22G C29G A43G G63U, the yeast fitness was ≤ 0.5. Variant C22G C29G A69U has a yeast fitness of 0.626. With C22G C29G C33U A42G the yeast fitness was ≤ 0.5. C22G C29G C46U A70U showed a yeast fitness of 0.592. In the case of C22G C29G C66A A69U, the yeast fitness is reported as ≤ 0.5. For C22G C29G G44C G56A A57G G67U A70C, the yeast fitness was ≤ 0.5. For C22G C29G G51A, the yeast fitness was 0.536. In the case of C22G C29G G51C, the yeast fitness is reported as ≤ 0.5. In the case of C22G C29G G56A, the yeast fitness is reported as 0.575. In the case of C22G C29U A37U, the yeast fitness is reported as 0.589. For C22G C29U C31A, the yeast fitness was ≤ 0.5. For C22G C30A, the yeast fitness was 0.65. For C22G C30A A42C G58A, the yeast fitness was ≤ 0.5. With C22G C30A G51A the yeast fitness was ≤ 0.5. In the case of C22G C30A U47A, the yeast fitness is reported as ≤ 0.5. C22G C30G showed a yeast fitness of 0.591. With C22G C30G A45U the yeast fitness was ≤ 0.5. For C22G C30G U47C, the yeast fitness was ≤ 0.5. For C22G C30G U59G, the yeast fitness was ≤ 0.5. For C22G C30U, the yeast fitness was 0.817. Variant C22G C30U A37G A43U G67A has a yeast fitness of 0.603. For C22G C30U C34U A43G, the yeast fitness was ≤ 0.5. Variant C22G C30U C49A A57U C61U has a yeast fitness of 0.548. For C22G C30U C49G, the yeast fitness was ≤ 0.5. C22G C31A showed a yeast fitness of 0.78. With C22G C31A A43G the yeast fitness was ≤ 0.5. With C22G C31A A43G A70U the yeast fitness was ≤ 0.5. With C22G C31A A45U the yeast fitness was 0.621. With C22G C31A C49G G63C the yeast fitness was 0.545. For C22G C31A U47C C49G G63C A69U, the yeast fitness was ≤ 0.5. For C22G C31G, the yeast fitness was 0.745. In the case of C22G C31G A57U, the yeast fitness is reported as ≤ 0.5. Variant C22G C31G A69C has a yeast fitness of 0.566. In the case of C22G C31G C55U C61G C62G, the yeast fitness is reported as ≤ 0.5. In the case of C22G C31G C61A, the yeast fitness is reported as ≤ 0.5. In the case of C22G C31G C62U A70U, the yeast fitness is reported as ≤ 0.5. In the case of C22G C31G C66U A69C, the yeast fitness is reported as 0.528. For C22G C31G G52C, the yeast fitness was ≤ 0.5. For C22G C31G G58C G67C, the yeast fitness was ≤ 0.5. Variant C22G C31U has a yeast fitness of 1. Variant C22G C31U A65G has a yeast fitness of 0.867. C22G C31U A70U gave a yeast fitness of 0.661. In the case of C22G C31U C46U A69U, the yeast fitness is reported as 0.526. Work on C22G C31U C66G yielded a yeast fitness of 0.512. Variant C22G C31U G56A has a yeast fitness of 1.16. Variant C22G C31U U59G has a yeast fitness of 0.539. With C22G C33A C49G the yeast fitness was 0.592. For C22G C33G G51A, the yeast fitness was ≤ 0.5. C22G C33U A36C A40U gave a yeast fitness of 0.665. For C22G C33U A42U A43G C61A, the yeast fitness was ≤ 0.5. C22G C34A showed a yeast fitness of 0.757. With C22G C34A A40C A45U the yeast fitness was 0.665. For C22G C34A G41A, the yeast fitness was ≤ 0.5. For C22G C34A G56C, the yeast fitness was ≤ 0.5. With C22G C34G the yeast fitness was 0.612. Work on C22G C34G A40C A69U yielded a yeast fitness of 0.769. With C22G C34U A69U the yeast fitness was 0.573. In the case of C22G C34U C46A, the yeast fitness is reported as ≤ 0.5. With C22G C34U C49U C55G C62U the yeast fitness was ≤ 0.5. Variant C22G C46A C62U G63A has a yeast fitness of 0.651. In the case of C22G C46U, the yeast fitness is reported as 0.929. In the case of C22G C46U G50A, the yeast fitness is reported as 0.719. For C22G C49A G56C G58C C60A, the yeast fitness was ≤ 0.5. C22G C49G G68A showed a yeast fitness of 0.529. C22G C49U A65G gave a yeast fitness of 0.785. In the case of C22G C49U C60A, the yeast fitness is reported as ≤ 0.5. C22G C49U C66U gave a yeast fitness of 0.666. C22G C49U G56A showed a yeast fitness of 0.797. Variant C22G C55A has a yeast fitness of 0.712. C22G C55G showed a yeast fitness of 0.585. In the case of C22G C55U A57U, the yeast fitness is reported as ≤ 0.5. Variant C22G C60A C62U has a yeast fitness of 0.589. C22G C60G gave a yeast fitness of 0.621. Work on C22G C61G yielded a yeast fitness of 0.684.
